# Apaf1 inhib – inhibitors of human Apaf-1 apoptosome; O14727; reconstituted apoptosome caspase-3 activity, DEVD-Rh110 fluorescence; inhibition, % at 20 µM; 0.71% of 330,000 active; AID 489030; active means inhibition of at least 40% at 20 µM;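 further: plate controls were DMSO wells for no effect and DEVD-CHO caspase inhibitor wells for full effect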
#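 System – cell-free apoptosome with Apaf-1, procaspase-3 and caspase-9 · Buffer or medium – pH 7.5 Hepes buffer with CHAPS, BSA, DTT · Also added – cytochrome c with DEVD-Rh110 · Times – 30 min compound preincubation, 50 min activation, room temperature · Technique – Rh110 fluorescence intensity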
# PAD4 inh – PAD4 (human) enzyme inhibition | inhibition, % at 6.36 µM | recombinant PAD4, RCA probe fluorescence polarization | Q9UM07 | 0.41% of 330,000 active;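 active means percent inhibition above a cutoff equal to the mean of all tested compounds plus 3 SD, cut at about 15% in these data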;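 further: 0% = PAD4 with RCA probe and DMSO and 100% = probe without PAD4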
# SUMO HTRF inh – SUMOylation inhibition. HTRF SUMOylation assay, SAE1/SAE2 + UBC9, in vitro. P63279. inhibition, % at 35 µM. 0.36% of 290,000 active. AID 2006; in the data active means inhibition above about 50%, passing the limit was not always enough
# Target sequence (P63279 whole entry, looked up): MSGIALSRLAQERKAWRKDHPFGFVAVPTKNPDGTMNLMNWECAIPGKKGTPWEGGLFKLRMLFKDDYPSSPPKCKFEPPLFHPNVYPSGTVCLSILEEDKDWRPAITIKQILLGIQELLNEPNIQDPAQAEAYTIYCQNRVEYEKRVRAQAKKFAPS
# Rin1-Abl PPI inh – human Rin1-Abl interaction inhibition; P00519+Q13671; TR-FRET Rin1/Abl binding, biochemical; inhibition, % at 7.35 µM; 0.4% of 360,000 active; in the data active means inhibition above about 5%, passing the limit was not always enough
# GSTO1 inh – GSTO1 inhibition, counter-screen for RBBP9 inhibitors; AID 1974; recombinant GSTO1, activity-based probe fluorescence polarization; inhibition, % at 5.96 µM; 1.1% of 300,000 active; P78417;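 active means inhibition above the campaign mean inhibition plus 3 SD, cut at about 35% in these data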;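 further: 0% = GSTO1-1 with DMSO and 100% = wells lacking GSTO1-1 enzyme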
# UBC13 inh – human UBC13 polyubiquitination inhibition; 0.47% of 330,000 active; UBC13 polyubiquitin chain formation, TR-FRET; P61088; inhibition, % at 20 µM; in the data active means inhibition above about 45%, passing the limit was not always enough
# Casp3 UBC13 ctr – inhibits human caspase-3 in UBC13 counter-screen | shares compounds with UBC13 inh | 4% of 1,400 active | AID 488856 | Recombinant caspase-3, Caspase-Glo 3/7 luminescence, 60 min | inhibition, % at 20 µM;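 active means mean inhibition across replicates above about 26%, limit read from the data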;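 further: plate controls were DMSO with caspase-3 for no effect and DMSO wells lacking enzyme for full effect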
# Target sequence (P42574 whole entry, looked up): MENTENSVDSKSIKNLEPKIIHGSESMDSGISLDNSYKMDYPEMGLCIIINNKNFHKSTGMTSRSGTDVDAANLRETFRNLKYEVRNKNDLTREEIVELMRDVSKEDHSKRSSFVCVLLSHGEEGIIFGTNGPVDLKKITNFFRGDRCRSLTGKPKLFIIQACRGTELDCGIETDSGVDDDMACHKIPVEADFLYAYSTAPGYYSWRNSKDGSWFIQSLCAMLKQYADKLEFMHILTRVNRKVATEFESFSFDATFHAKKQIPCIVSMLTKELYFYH
# UBC13 conf – confirmation of human UBC13 polyubiquitin inhibitors; shares compounds with UBC13 inh; UBC13 polyubiquitination, TR-FRET, biochemical; inhibition, % at 10 µM; 68% of 1,400 active; AID 488859; in the data active means inhibition above about 45%
# Apaf-1 inh conf – confirmation of Apaf-1 inhibitors | reconstituted apoptosome, caspase-3 DEVD-Rh110 fluorescence | inhibition, % at 20 µM | 25% of 1,800 active | shares compounds with Apaf1 inhib;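 active means mean inhibition of at least 40% at 20 µM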;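 further: plate controls were DMSO wells for no effect and DEVD-CHO caspase inhibitor control wells for full effect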
# Rh110 interf inh – counter-screen for Apaf-1 inhibitors: fluorescence interference. Rh110 fluorescence interference, quenched caspase reaction. AID 504615. activation (fluorescence interference), % at 20 µM. shares compounds with Apaf1 inhib. 1,800 tested, under 10 active;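 active means signal rise of 40% or more at 20 µM, treated as a fluorescence artifact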
# Active calls of the source: *; · = no result shown; ! = repeats disagree. The list is not random: actives were taken first. Their share in the collection is about 2.2%.
SMILES,Apaf1 inhib,PAD4 inh,SUMO HTRF inh,Rin1-Abl PPI inh,GSTO1 inh,UBC13 inh,Casp3 UBC13 ctr,UBC13 conf,Apaf-1 inh conf,Rh110 interf inh
S=C(Nc1ccc2nsnc2c1)NC1CCCCC1,7,-5,94,3,-2,0,·,·,·,·
CCCCCCCNC(=O)C1(CC2CC(c3cccc(Br)c3)=NO2)CCNCC1 (configuration not stated),46*,1,9,1,0,96*,4,99*,38,8
COc1cccc(-c2sc3ccccc3c2-c2ccc(OCCN(C)C)cc2)c1,76*,-1,·,3,·,80*,-2,79*,20,7
CC(C)n1cnc2c(N(C)c3ccccc3)nc(N(CCN(C)C)Cc3ccccc3)nc21,44*,3,9,1,-1,57*,-4,38,20,12
CCN(CC(=O)Nc1c(F)cccc1F)C(=O)C1CCCO1 (configuration not stated),·,·,·,1,·,·,·,·,·,·
C[C@H](CO)N1C[C@H](C)[C@H](CN(C)S(=O)(=O)c2ccccc2)OCc2cnnn2CCCC1=O,·,·,·,-5,·,·,·,·,·,·
COc1ccccc1NC(=O)COC(=O)c1cc([N+](=O)[O-])ccc1N1CCCC1,19,1,·,-4,·,-1,·,·,·,·
CC[C@@H](C)[C@@H]1CN([C@@H](CN2CCC[C@H]2CN2C(N)=NC[C@H]2CC(C)C)C(C)C)C(=N)N1CCc1ccc(Cl)c(Cl)c1,63*,1,·,1,·,73*,3,86*,23,14
CC[C@H](C)Cc1cn([C@@H](CCCCN)C(=O)NCCCCCCCCCCC(=O)N2CCNCC2)nn1,46*,0,·,-1,9,47*,2,45*,11,16
CCOc1ccc(/C=C/C(=O)Nc2ccc(C(N)=O)cc2)cc1OC,-17,-5,20,-5,-1,26,·,·,·,·
Cc1c(Cl)cccc1N/C(=N/S(=O)(=O)c1cccs1)c1ccccc1,2,-2,3,-1,6,4,·,·,·,·
COC(=O)C1=C(C)N(Cc2ccccc2)C(=NCc2ccccc2)N[C@H]1c1cccc(F)c1,41*,-8,4,0,2,67*,-4,18,18,10
CCC[C@@H](CN1CCC[C@H]1CN1C(N)=NC[C@@H]1Cc1ccccc1)N1C[C@@H]([C@H](C)CC)N(CCCC2CCCC2)C1=N,77*,-4,·,5,·,91*,2,85*,32,9
C[C@@H](CN1CCC[C@H]1CN1C(N)=NC[C@@H]1Cc1ccccc1)N1C[C@@H](Cc2ccccc2)N(CCc2ccc(Cl)c(Cl)c2)C1=N,74*,4,·,5,·,63*,-5,70*,29,5
CCCCCCCCNC(C)C(O)c1ccc(SC(C)C)cc1 (configuration not stated),58*,-4,3,1,2,71*,-2,75*,17,3
C#CCOCCOCCOCCNc1nc(N2CCN(C(=O)[C@H](CCCCN)n3cc(CN)nn3)CC2)nc(N2CCN(C(=O)[C@H](CCCCN)n3cc(CN)nn3)CC2)n1,44*,-3,·,2,·,103*,-8,112*,-5,0
O=C(Nc1ccc(F)cc1)Nc1nnc(-c2ccncc2)s1,2,-4,32,0,-20,-8,·,·,·,·
COc1ccc(S(=O)(=O)N2CCCCCC2)cc1C(=O)N1CCN(C(C)=O)CC1,·,·,·,1,·,·,·,·,·,·
CCC[C@@H](CN1CCC[C@H]1CN1C(N)=NC[C@@H]1Cc1ccccc1)N1C[C@@H](Cc2ccccc2)N(CCCC2CCCC2)C1=N,70*,0,·,0,·,65*,-4,58*,13,4
Cc1ccc(S(=O)(=O)NCC(=O)NNC(=O)c2ccccc2Cl)cc1C,11,1,·,0,·,-10,·,·,·,·

# From PubChem BioAssay
